This is a sample that favours compounds with a hit; in the whole collection about 2.9% have one here.
TRPC4 agonist: activators of mouse TRPC4 channel, primary screen, Fluo4 calcium, HEK293 TRPC4beta/mu-opioid cells; Short transient receptor potential channel 4 (Mus musculus), Q9QUQ5; Fluo4 calcium fluorescence; active compounds read high; B-score at 10 µM; 310,000 compounds, 0.49% hits; AID 2237, 2010;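 active = B-score above 5 SD of library B-scores, and initial fluorescence ratio not above library mean plus 5 SD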;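 note: positive B-score marks a calcium rise read as TRPC4 activation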
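Test system: HEK293 cells stably co-expressing mouse TRPC4beta and mu-opioid receptor | Schedule: Fluo4 dye loading 45 min at room temperature, 110 s recording | Measured by: Kinetic Fluo4 calcium fluorescence, 5 s baseline at 1 Hz | Evaluation: B score of integrated ratio | Controls: Buffer (low) and maximal DAMGO (high)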
TRPC6 act: mouse TRPC6 channel activators, primary screen, cell-based, HEK293, membrane potential dye; AID 2550, 2010; 310,000 compounds, 0.13% hits; HEK293-TRPC6 membrane potential dye fluorescence; active compounds read high; Short transient receptor potential channel 6 (Mus musculus), Q61143; B-score at 10 µM;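 active = B-score of the integrated fluorescence ratio above library mean plus 3 SD, and starting fluorescence ratio within library mean plus 5 SD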;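 note: higher score means more depolarization so channel activation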
TRPC4 inh: inhibitors of mouse TRPC4 channel, primary screen, Fluo4 calcium, HEK293 TRPC4beta/mu-opioid cells | Short transient receptor potential channel 4 (Mus musculus), Q9QUQ5 | DAMGO-evoked Fluo4 calcium flux; active compounds read low | 300,000 compounds, 0.39% hits | AID 2247, 2010 | B-score at 10 µM;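 active = B-score over 3 SD under the library average, no early fluorescence shift, positive overall ratio signal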
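Material: HEK293 cells with stable TRPC4beta plus mu-opioid receptor expression / Probe or stimulus: DAMGO in two steps, submaximal then maximal / Compound: single concentration per test compound / Technique: kinetic Fluo4 fluorescence imaging of calcium influx / Read-out: per-well B score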
TRPC6 inhibitor: mouse TRPC6 channel inhibitors, primary screen, cell-based, HEK293, membrane potential dye | ACh-evoked depolarization; active compounds read low | B-score at 10 µM | 310,000 compounds, 1.1% hits | AID 2553, 2010;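 active = B-score under library mean minus 3 SD, initial fluorescence not abnormally high, positive integrated signal ratio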;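 note: B-score derived from integrated fluorescence ratio over the kinetic read; more negative B-score means stronger inhibition of depolarization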
TRPC4 PAM: positive allosteric modulators of TRPC4, primary screen, cell-based, mouse TRPC4beta, HEK293 mu-opioid, Fluo-4 calcium. AID 2227, 2009. B-score at 10 µM. 310,000 compounds, 0.42% hits. DAMGO EC20, Fluo-4 Ca2+ flux; active compounds read high. Short transient receptor potential channel 4 (Mus musculus), Q9QUQ5;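 active = B-score of calcium response area above 5 SD of library B-scores, with initial fluorescence ratio within 5 SD of library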
Kir21 inh: inhibitors of mouse Kir2.1 inward-rectifier potassium channel; Inward rectifier potassium channel 2 (Mus musculus), P35561; HEK293-Kir2.1, FluxOR thallium flux fluorescence; active compounds read low; B-score at 10 µM; 310,000 compounds, 0.85% hits; AID 1672, 2009;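 active = fluorescence ratio B-score at or below minus 3 SD of library scores, with starting-brightness B-score within 2 SD, cut at about -4.2 in these data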;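 note: channel flux triggered by added potassium and thallium sulfate stimulus; B-score of peak minus minimum fluorescence over baseline after thallium stimulus; more negative B-score means stronger Kir2.1 block with less thallium influx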
Target sequence (P35561 whole entry, looked up): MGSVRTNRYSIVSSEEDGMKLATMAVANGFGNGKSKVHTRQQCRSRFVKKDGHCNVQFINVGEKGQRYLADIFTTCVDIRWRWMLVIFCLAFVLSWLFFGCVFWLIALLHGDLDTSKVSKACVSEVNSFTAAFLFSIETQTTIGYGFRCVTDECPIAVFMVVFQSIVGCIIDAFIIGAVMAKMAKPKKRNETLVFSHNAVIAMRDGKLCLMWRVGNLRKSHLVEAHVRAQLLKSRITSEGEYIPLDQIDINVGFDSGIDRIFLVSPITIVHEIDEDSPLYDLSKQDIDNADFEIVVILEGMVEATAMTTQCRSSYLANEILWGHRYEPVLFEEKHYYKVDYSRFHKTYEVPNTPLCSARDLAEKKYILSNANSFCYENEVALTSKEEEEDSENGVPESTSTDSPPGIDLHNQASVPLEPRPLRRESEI
TRPC4 sel inh 2: second check of whether TRPC6 inhibitors also affect mouse TRPC4; 920 compounds, 42% hits; inhibition, % at 10 µM; HEK293 TRPC4/MOR, membrane potential dye fluorescence; channel activated by saturating DAMGO dose; AID 2776; shares compounds with TRPC6 inhibitor;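 active = compounds whose fluorescence signal differed from control wells by over 3 SD, either direction, in both duplicate plates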
TRPC4 spec: mouse TRPC4 modulation by TRPC6 hits, confirmation, selectivity assay for TRPC6 inhibitor project, cell-based, HEK293 TRPC4/mu-opioid, membrane potential dye. shares compounds with TRPC6 inhibitor. membrane potential fluorescence. activity change, negative = inhibition, % at 10 µM. 920 compounds, 61% hits. AID 2777, 2010;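 active = rise or fall in signal beyond 3 SD of buffer-only wells in both replicate plates, either sign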;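 note: integrated kinetic ratio of fluorescence range over baseline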
HEK293 MPD ctr 2-1: nonspecific membrane potential effects, parental HEK293, confirmation, counter-screen for TRPC6 inhibitor project, cell-based, second counter screen | shares compounds with TRPC6 inhibitor | parental HEK293 membrane potential dye fluorescence; maximal acetylcholine challenge after compound addition | signal change vs control, % at 10 µM | 920 compounds, 31% hits | AID 2779, 2010;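 active = membrane potential signal moving either way by over 3 SD of the maximum-effect control, in both duplicate plates, meaning non-specific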
HEK293 MPD ctr-1: membrane potential modulation in parental HEK293, confirmation, counter-screen for TRPC6 inhibitor project, cell-based | 920 compounds, 60% hits | shares compounds with TRPC6 inhibitor | membrane potential signal change, % at 10 µM | parental HEK293 membrane potential dye fluorescence;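 active = membrane potential signal shifting up or down by more than 3 SD of buffer-only wells, on both duplicate plates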
HEK293 MPD ctr-2: parental HEK293 membrane potential modulation, confirmation, counter-screen for TRPC6 modulator project, cell-based | 2,400 compounds, 51% hits | membrane potential signal change, % at 10 µM | membrane potential dye fluorescence | shares compounds with TRPC6 inhibitor;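 active = membrane potential signal moves up or down beyond 5 SD from buffer-only wells, on both duplicate plates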
HEK293 MPD ctr 2-2: second counter-screen for TRPC6 modulators: effect in parental HEK293 cells; shares compounds with TRPC6 inhibitor; membrane potential dye fluorescence; after compound, maximal acetylcholine stimulation; 2,400 compounds, 14% hits; inhibition, % at 10 µM;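 active = membrane potential signal drops by more than 5 SD from the mean control signal, in both duplicate plates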
TRPC4 ctr mod: TRPC4 modulation by TRPC6 hit compounds, confirmation, selectivity assay for TRPC6 modulator project, cell-based, HEK293 TRPC4/mu-opioid, membrane potential dye, mouse | shares compounds with TRPC6 inhibitor | 2,400 compounds, 69% hits | membrane potential fluorescence | percent change from control (negative = decrease, positive = increase), % at 10 µM;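 active = membrane potential signal moved up or down beyond 5 SD of buffer control wells, in both duplicate plates, actives on both sides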
TRPC4/MOR inh 2: second check of whether TRPC6 modulators also affect mouse TRPC4 | shares compounds with TRPC6 inhibitor | HEK293 TRPC4/mu-opioid, membrane potential dye fluorescence; stimulated with maximal-effect DAMGO | inhibition, % at 10 µM | 2,400 compounds, 55% hits | AID 488928;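 active = drop in membrane potential signal beyond 5 SD of the control wells in both duplicate plates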;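 note: TRPC4 counter screen for TRPC6 hits run under conditions tuned for TRPC6 not TRPC4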
TRPC6 inh conf: mouse TRPC6 channel inhibitors, confirmation, HEK293 cells, membrane potential dye, duplicate; shares compounds with TRPC6 inhibitor; ACh-evoked depolarization; inhibition, % at 10 µM; 3,300 compounds, 43% hits;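 active = fluorescence ratio falls more than 5 SD below the full-stimulation control mean, in both duplicate runs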;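 note: integrated fluorescence ratio of peak minus minimum over baseline after agonist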
TRPC6 act confirm: mouse TRPC6 channel activators, confirmation, HEK293 cells, membrane potential dye, duplicate; shares compounds with TRPC6 inhibitor; HEK293-TRPC6 membrane potential dye fluorescence, FDSS; activation, % at 10 µM; 2,800 compounds, 11% hits;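 active = ratio signal rise beyond 5 SD above unstimulated control wells' mean, seen in both duplicate runs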
Numbers stand for hits; n = inactive; x = not tested or not shown; ! = not active in a repeat.

SMILES | TRPC4 agonist | TRPC6 act | TRPC4 inh | TRPC6 inhibitor | TRPC4 PAM | Kir21 inh | HEK293 MPD ctr-2 | HEK293 MPD ctr 2-2 | TRPC4 ctr mod | TRPC4/MOR inh 2 | TRPC6 inh conf | TRPC6 act confirm | others
CCOC(=O)N1CCN(CCC(=O)Nc2cc([N+](=O)[O-])ccc2OC)CC1 | n | n | n | n | n | n | x | x | x | x | x | x
CCCC(C)NC(=O)C1c2ccccc2Oc2ccccc21 (stereo unspecified) | n | n | n | n | n | n | x | x | x | x | x | x
Cc1ccccc1NC(C)C(=O)N/N=C/c1ccccc1OCc1cccc(Br)c1 (stereo unspecified) | n | n | n | -5.2 | n | n | n | n | n | n | n | n
C=CCc1ccccc1OCC(O)CN1CCN(c2ccc(OC)cc2)CC1 (stereo unspecified) | n | n | n | -5.3 | n | n | n | n | n | 54% | 60% | n
CCOC(=O)c1cnc2ccc(C)cc2c1Nc1ccc(N2CCOCC2)cc1 | n | n | n | -5.73 | n | n | -154.5% | 68.5% | -32.5% | 44.0% | 67.5% | n
COc1ccccc1C(=O)N/C(=C/c1ccc(Br)cc1)C(=O)N1CCCC1 | n | n | n | n | n | n | x | x | x | x | x | x
CCOP(=O)(c1ccccc1)c1nc(-c2ccccc2C)oc1NCc1ccccc1 (stereo unspecified) | n | n | n | n | n | n | x | x | x | x | x | x
CCNc1ccc2noc3c2c1C(=O)c1ccccc1-3 | n | n | n | -5.8 | n | n | 231% | 108% | -282% | 144% | 70% | n
CCOC(=O)CCS(=O)(=O)c1nc(-c2ccccc2)cc(C(F)(F)F)n1 | n | n | n | n | n | n | x | x | x | x | x | x
CCOC(=O)c1cnc2c(C)cccc2c1NCCCN1CCOCC1 | n | n | n | -6.75 | n | n | x | x | x | x | n | n | TRPC4 sel inh 2=58.5%;TRPC4 spec=n;HEK293 MPD ctr 2-1=-31.0%;HEK293 MPD ctr-1=n
CC1CCCCN1CC(=O)Nc1ccc(N2CCCCCC2)cc1 (stereo unspecified) | n | n | n | -5.41 | n | n | n | n | -11.5% | 32.0% | 40.0% | n
COc1ccc(CC2(CO)CCN(CC3=Cc4cc(Cl)ccc4OC3)CC2)cc1 | n | n | n | n | n | n | x | x | x | x | x | x
COCCN(C(=O)CSc1nc2ccc(C)cc2[nH]1)c1c(N)n(Cc2ccccc2)c(=O)[nH]c1=O | n | n | n | n | n | n | x | x | x | x | x | x
O=C(Cn1c2[n+](c3ccccc31)CC(O)CS2)c1ccccc1 (stereo unspecified) | n | n | n | n | n | n | x | x | x | x | x | x
C=C(C)Cc1c(C)c(C#N)c2nc3ccccc3n2c1NCCCN(C)C | n | n | n | -7.2 | n | n | x | x | x | x | n | n | TRPC4 sel inh 2=48%;TRPC4 spec=-16%;HEK293 MPD ctr 2-1=n;HEK293 MPD ctr-1=-354%
COC(=O)c1ccc(C)c(NS(=O)(=O)c2cn(C)nc2C)c1 | n | n | n | n | n | n | x | x | x | x | x | x
CCOc1cc(/C=C/C(=O)c2ccc(OC)c(CN3CCOCC3)c2)cc(Br)c1O | n | 20.2 | n | n | n | n | 183.5% | n | 26.5% | n | n | 42.0%
CCC(C)[C@H]1CNCCN1CCc1cc(C(F)(F)F)cc(C(F)(F)F)c1 (stereo partly specified) | n | n | n | -7.2 | n | n | x | x | x | x | n | n | TRPC4 sel inh 2=54%;TRPC4 spec=n;HEK293 MPD ctr 2-1=n;HEK293 MPD ctr-1=n
O=C1Nc2ccccc2OC1CC(=O)N1CCOCC1 (stereo unspecified) | n | n | n | n | n | n | x | x | x | x | x | x
O=C(c1cccc(F)c1)N1CCN(S(=O)(=O)c2ccc(C(F)(F)F)cc2)CC1 | n | 14 | x | -12 | n | n | n | n | n | n | 62% | 72%
CC(=O)C1C(=O)c2c(cccc2[N+](=O)[O-])C1=Nc1ccc(S(N)(=O)=O)cc1 (stereo unspecified) | n | n | n | -9.7 | n | n | -250% | n | -51% | 52% | n | n
CCCCCOC(=O)c1ccc(NC(=O)c2ccco2)cc1 | n | n | n | -13 | n | n | x | x | x | x | n | n | TRPC4 sel inh 2=n;TRPC4 spec=n;HEK293 MPD ctr 2-1=n;HEK293 MPD ctr-1=n
CCN(CC)S(=O)(=O)c1ccc(NC(=O)CNC2CCCCC2)cc1 | n | n | n | -5.3 | n | n | n | n | n | 58% | 46% | n
O=C(COc1ccc([N+](=O)[O-])cc1)NC(C(=O)O)C(O)c1cccc([N+](=O)[O-])c1 (stereo unspecified) | n | n | n | n | n | n | x | x | x | x | x | x
O=C(Nc1cc(C(F)(F)F)ccc1-n1cnc2ccccc21)c1ccccc1 | n | n | n | -5.3 | n | n | 106% | n | 19% | n | 47% | x

Compound activity from PubChem.
